Data taken from ChEMBL document CHEMBL1157465, “Design, synthesis, and biological evaluation of novel 3-aryl-4-(1H-indole-3yl)-1,5-dihydro-2H-pyrrole-2-ones as vascular endothelial growth factor receptor (VEGF-R) inhibitors” (J Med Chem, 2008).

Legend:
[1] = target: Vascular endothelial growth factor receptor 2 (Homo sapiens, UniProt P35968); experiment: Inhibition of human recombinant VEGFR2
How it was run: (§1)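 Recombinant human tyrosine kinases (EPHB4, TIE2, VEGF-R2, VEGF-R3), expressed in Sf9 insect cells as GST- or His-fusions, with poly(Glu,Tyr) 4:1 as substrate. Conditions: 1 µM [γ-33P]ATP, pH 7.5 HEPES buffer with Mg/Mn, DTT and vanadate, 30 °C for 80 min, 1% DMSO. Ten concentrations were tested and IC50 came from scintillation counting of incorporated 33P.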

[2] = target: T1, Receptor-type tyrosine-protein kinase FLT3 (Homo sapiens, UniProt P36888); experiment: Inhibition of human recombinant FLT3
T1 sequence (P36888 whole entry): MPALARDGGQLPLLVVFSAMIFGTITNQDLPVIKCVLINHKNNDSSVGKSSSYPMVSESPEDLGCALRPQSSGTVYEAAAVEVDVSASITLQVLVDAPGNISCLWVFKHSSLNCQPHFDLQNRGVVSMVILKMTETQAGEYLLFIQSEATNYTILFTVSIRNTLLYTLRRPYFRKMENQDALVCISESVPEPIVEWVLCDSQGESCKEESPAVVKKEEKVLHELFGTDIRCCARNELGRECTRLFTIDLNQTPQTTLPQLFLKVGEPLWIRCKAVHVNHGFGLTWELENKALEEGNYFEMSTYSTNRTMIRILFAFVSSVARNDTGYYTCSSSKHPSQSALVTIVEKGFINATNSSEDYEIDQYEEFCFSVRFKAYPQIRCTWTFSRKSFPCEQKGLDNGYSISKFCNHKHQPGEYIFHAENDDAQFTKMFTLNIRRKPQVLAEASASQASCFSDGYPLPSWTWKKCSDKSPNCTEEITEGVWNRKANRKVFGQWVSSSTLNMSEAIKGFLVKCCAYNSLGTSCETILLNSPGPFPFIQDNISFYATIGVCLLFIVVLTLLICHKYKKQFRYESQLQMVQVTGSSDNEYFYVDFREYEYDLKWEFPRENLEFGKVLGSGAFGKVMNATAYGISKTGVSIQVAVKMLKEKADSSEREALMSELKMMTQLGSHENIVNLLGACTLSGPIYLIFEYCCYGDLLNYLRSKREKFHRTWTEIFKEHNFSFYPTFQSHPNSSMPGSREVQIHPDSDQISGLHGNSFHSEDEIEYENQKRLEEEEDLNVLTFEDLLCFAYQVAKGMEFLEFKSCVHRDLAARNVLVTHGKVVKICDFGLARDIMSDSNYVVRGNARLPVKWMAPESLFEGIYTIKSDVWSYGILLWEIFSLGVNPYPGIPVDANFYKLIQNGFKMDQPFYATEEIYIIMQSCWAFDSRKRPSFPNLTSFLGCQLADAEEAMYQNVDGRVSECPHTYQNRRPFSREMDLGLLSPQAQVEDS
How it was run: (§2)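 Human kinases expressed in Sf9 cells via baculovirus as GST or His fusions and affinity purified. 33PanQinase assay in 60 mM HEPES-NaOH pH 7.5, 3 mM MgCl2, 3 mM MnCl2, 3 µM orthovanadate, 1.2 mM DTT, 1 µM [γ-33P]ATP, 1% DMSO; 30 °C, 80 min. Substrates: poly(Glu,Tyr) 4:1 for ERBB2, IGF1-R and SRC; poly(Ala,Glu,Lys,Tyr) 6:2:5:1 for FLT3. IC50 from 10 concentrations by scintillation counting.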

[3] = target: Vascular endothelial growth factor receptor 3 (Homo sapiens, UniProt P35916); experiment: Inhibition of human recombinant VEGFR3; how it was run: as §1
Chain of Vascular endothelial growth factor receptor 3 (P35916 whole entry): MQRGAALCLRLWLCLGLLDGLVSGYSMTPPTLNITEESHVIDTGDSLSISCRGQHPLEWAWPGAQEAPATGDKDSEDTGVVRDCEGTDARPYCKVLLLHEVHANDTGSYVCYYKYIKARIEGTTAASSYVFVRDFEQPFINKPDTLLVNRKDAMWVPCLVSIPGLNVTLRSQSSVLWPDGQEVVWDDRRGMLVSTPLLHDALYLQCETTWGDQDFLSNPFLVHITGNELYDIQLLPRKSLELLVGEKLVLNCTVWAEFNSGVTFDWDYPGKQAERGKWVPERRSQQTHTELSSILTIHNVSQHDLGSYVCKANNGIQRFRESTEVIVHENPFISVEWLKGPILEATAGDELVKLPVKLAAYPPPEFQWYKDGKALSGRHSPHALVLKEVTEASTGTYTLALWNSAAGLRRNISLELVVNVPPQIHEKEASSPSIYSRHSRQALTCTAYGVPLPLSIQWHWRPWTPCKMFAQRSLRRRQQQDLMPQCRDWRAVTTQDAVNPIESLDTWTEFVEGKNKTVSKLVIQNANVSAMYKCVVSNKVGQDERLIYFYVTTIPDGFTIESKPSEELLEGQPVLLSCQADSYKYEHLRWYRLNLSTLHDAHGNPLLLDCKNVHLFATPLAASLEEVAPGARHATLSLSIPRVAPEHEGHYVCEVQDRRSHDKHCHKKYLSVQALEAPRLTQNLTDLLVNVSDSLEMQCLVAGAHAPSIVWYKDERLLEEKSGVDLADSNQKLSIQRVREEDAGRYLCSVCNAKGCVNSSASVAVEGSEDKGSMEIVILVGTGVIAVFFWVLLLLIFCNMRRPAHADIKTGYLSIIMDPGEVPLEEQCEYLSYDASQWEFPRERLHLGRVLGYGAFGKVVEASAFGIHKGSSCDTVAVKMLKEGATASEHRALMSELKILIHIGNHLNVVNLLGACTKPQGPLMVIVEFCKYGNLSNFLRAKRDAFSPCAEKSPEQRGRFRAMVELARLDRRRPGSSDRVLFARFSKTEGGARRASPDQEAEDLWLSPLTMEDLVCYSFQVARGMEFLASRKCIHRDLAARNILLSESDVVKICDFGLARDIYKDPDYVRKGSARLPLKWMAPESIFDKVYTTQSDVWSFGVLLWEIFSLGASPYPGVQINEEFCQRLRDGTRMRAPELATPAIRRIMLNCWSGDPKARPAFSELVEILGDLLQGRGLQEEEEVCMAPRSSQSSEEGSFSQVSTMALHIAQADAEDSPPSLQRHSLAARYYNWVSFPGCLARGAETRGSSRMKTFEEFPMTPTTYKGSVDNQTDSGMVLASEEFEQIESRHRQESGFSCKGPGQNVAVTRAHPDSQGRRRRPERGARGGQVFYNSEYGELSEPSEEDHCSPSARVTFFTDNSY

Homo sapiens [4] = organism: Homo sapiens; experiment: Antiangiogenic activity in VEGF-induced HLMEC assessed as sprouts per bead at 1.3 uM after 24 hrs by sprouting assay; assay type: functional
How it was run: (§3)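 HLMEC seeded on cytodex-3 microcarrier beads and embedded in 3D fibrinogen gel with 20 ng/mL VEGF plus compound at a final 1.3 or 2.6 µM (from 1 mM DMSO stock). Gel polymerised with 0.65 U/mL thrombin and overlaid with MCDB131, 5% FCS, 5% human serum and 200 U/mL Trasylol. Negative control: gel without growth factors. After 24 h, fixed in 1% PFA; sprouts per 50 beads counted microscopically. Triplicates per condition, n = 9 experiments.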

Homo sapiens [5] = organism: Homo sapiens; experiment: Induction of apoptosis in HDMEC assessed as cleaved caspase 3 at 1.3 uM after 24 hrs; assay type: functional
How it was run: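 HDMEC incubated 24 h with compound. Adherent cells and supernatant harvested together, stained with an antibody to cleaved caspase-3, and analysed by FACS as percent apoptotic cells. Three independent repeats.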

Homo sapiens [6] = organism: Homo sapiens; experiment: Antiangiogenic activity in VEGF-induced HLMEC assessed as number of sprouts per bead at 2.6 uM after 24 hrs by sprouting assay; assay type: functional; how it was run: as §3
Angiopoietin-1 receptor = Angiopoietin-1 receptor (Homo sapiens, UniProt Q02763); experiment: Inhibition of human recombinant TIE2; how it was run: as §1
Chain of Angiopoietin-1 receptor (Q02763 whole entry): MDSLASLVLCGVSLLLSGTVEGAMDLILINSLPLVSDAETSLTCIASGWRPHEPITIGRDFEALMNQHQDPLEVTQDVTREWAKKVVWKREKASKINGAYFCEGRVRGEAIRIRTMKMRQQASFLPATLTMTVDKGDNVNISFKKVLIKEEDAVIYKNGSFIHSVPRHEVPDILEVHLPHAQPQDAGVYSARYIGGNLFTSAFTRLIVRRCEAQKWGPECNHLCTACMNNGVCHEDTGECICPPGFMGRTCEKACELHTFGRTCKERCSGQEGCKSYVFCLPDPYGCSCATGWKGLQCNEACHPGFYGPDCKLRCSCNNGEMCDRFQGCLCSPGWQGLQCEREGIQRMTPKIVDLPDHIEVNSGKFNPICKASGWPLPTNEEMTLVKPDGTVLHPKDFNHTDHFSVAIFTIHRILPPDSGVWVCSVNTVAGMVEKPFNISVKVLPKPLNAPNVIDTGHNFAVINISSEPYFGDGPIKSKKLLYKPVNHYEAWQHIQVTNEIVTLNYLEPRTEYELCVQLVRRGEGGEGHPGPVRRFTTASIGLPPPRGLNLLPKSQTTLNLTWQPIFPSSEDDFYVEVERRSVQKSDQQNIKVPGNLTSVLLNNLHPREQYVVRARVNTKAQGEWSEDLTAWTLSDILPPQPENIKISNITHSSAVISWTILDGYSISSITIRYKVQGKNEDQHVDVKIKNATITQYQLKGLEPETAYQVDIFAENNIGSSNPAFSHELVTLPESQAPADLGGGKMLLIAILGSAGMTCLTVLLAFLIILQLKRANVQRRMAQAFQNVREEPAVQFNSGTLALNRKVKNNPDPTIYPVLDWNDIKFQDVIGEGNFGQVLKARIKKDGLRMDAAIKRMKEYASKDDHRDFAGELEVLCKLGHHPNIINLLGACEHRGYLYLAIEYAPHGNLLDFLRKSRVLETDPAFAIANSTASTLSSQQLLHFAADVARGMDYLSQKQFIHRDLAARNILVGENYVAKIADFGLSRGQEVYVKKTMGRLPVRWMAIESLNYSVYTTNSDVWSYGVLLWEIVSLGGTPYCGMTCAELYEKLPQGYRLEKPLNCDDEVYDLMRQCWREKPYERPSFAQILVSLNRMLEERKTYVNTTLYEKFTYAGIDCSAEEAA

Focal adhesion kinase 1 = Focal adhesion kinase 1 (Homo sapiens, UniProt Q05397); experiment: Inhibition of human recombinant FAK
[7] = target: Proto-oncogene tyrosine-protein kinase Src (Homo sapiens, UniProt P12931); experiment: Inhibition of human recombinant SRC; how it was run: as §2
Chain of Proto-oncogene tyrosine-protein kinase Src (P12931 2-536 limits assumed): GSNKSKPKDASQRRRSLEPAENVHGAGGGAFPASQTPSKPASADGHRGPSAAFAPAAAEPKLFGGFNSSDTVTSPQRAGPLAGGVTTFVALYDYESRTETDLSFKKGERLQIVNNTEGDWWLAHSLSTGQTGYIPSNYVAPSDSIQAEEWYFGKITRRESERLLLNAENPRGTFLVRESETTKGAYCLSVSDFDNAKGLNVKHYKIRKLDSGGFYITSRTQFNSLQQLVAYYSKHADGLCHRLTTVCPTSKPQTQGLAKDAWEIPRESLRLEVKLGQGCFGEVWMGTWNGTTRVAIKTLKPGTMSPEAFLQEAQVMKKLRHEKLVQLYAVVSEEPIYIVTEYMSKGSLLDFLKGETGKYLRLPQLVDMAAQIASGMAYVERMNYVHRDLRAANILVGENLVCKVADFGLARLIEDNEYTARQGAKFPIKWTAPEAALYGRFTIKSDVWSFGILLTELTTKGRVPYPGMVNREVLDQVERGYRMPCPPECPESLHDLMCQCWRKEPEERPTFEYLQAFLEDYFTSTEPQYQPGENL

[8] = target: T2, Serine/threonine-protein kinase PLK4 (Homo sapiens, UniProt O00444); experiment: Inhibition of human recombinant SAK
T2 sequence (O00444 whole entry): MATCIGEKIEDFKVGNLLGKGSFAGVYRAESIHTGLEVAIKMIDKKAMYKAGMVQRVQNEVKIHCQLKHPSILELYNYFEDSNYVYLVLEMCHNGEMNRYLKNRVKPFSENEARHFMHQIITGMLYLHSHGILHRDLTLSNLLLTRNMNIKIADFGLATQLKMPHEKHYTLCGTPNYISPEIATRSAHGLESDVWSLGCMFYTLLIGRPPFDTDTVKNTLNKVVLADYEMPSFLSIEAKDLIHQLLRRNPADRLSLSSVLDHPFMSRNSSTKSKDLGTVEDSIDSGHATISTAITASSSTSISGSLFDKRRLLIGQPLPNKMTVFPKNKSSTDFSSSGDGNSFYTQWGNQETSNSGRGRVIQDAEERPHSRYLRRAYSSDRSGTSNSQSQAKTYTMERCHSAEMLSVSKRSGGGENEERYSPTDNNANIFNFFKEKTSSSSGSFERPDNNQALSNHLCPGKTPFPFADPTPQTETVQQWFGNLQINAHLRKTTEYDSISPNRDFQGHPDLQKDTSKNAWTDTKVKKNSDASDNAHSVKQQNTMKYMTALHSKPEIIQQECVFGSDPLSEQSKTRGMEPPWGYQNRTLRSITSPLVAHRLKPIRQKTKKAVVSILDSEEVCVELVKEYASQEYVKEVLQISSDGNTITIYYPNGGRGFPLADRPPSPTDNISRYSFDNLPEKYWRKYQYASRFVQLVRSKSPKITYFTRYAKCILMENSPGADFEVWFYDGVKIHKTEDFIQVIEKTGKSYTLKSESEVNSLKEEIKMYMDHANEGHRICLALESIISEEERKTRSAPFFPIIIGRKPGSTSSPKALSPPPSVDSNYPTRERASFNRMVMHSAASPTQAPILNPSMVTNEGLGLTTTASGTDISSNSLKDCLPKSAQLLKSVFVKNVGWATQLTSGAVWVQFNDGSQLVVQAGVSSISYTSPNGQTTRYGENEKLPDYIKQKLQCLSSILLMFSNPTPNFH
How it was run: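 Human kinase expressed from cDNA in Sf9 cells (baculovirus) as GST- or His-tagged protein, affinity-purified. 10 compound concentrations, 1% DMSO final, 30 °C for 80 min. Stopped with H₃PO₄, 33P incorporation counted, IC50 derived.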

Aurora kinase A = target: T3, Aurora kinase A (Homo sapiens, UniProt O14965); experiment: Inhibition of human recombinant Aurora A
T3 sequence (O14965 whole entry): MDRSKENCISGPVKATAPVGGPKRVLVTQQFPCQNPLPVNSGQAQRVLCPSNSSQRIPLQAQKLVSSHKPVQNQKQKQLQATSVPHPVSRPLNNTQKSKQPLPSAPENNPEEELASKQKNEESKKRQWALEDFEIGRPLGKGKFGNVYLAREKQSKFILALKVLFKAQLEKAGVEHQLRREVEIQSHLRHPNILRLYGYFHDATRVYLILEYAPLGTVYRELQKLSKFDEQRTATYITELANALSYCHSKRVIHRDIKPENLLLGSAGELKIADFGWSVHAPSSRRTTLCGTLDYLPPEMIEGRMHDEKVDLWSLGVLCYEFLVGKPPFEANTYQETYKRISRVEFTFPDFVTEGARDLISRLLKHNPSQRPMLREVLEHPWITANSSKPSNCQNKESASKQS
How it was run: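 Aurora-A or Aurora-B, human cDNA expressed in Sf9 cells as tagged recombinant protein, phosphorylating Tetra(LRRWSLG). Reactions used 60 mM HEPES pH 7.5, Mg2+/Mn2+ (3 mM each), 1.2 mM DTT, vanadate and 1 µM [γ-33P]ATP, ran 80 min at 30 °C and were stopped with 2% H3PO4.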

[9] = target: T4, NUAK family SNF1-like kinase 1 (Homo sapiens, UniProt O60285); experiment: Inhibition of human recombinant ARK5
T4 sequence (O60285 whole entry): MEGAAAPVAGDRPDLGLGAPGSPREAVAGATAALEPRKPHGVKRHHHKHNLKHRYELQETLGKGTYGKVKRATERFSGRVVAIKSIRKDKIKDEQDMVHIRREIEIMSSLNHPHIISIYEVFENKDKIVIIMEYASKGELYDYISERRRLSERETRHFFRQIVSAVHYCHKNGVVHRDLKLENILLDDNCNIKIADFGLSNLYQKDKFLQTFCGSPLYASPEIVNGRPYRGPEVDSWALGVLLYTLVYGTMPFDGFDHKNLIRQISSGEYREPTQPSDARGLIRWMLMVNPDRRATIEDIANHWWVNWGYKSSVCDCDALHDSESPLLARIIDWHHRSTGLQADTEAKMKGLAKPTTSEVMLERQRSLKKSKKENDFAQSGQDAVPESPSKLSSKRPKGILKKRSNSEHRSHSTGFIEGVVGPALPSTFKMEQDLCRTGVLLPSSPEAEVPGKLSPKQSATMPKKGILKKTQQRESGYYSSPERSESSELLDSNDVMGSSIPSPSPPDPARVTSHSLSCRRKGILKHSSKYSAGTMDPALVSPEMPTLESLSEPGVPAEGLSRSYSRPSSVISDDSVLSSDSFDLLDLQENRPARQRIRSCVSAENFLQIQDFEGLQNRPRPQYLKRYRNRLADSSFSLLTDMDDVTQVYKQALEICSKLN
How it was run: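 Human ARK5 made in Sf9 cells by baculovirus (GST- or His-tagged, affinity-purified) and read by autophosphorylation in a 33PanQinase radiometric assay. Buffer: 60 mM HEPES-NaOH pH 7.5, 3 mM MgCl2, 3 mM MnCl2, 3 µM orthovanadate, 1.2 mM DTT, PEG20000 and 1 µM [γ-33P]ATP.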

Chain of Vascular endothelial growth factor receptor 2 (P35968 whole entry, the tested form may be a part): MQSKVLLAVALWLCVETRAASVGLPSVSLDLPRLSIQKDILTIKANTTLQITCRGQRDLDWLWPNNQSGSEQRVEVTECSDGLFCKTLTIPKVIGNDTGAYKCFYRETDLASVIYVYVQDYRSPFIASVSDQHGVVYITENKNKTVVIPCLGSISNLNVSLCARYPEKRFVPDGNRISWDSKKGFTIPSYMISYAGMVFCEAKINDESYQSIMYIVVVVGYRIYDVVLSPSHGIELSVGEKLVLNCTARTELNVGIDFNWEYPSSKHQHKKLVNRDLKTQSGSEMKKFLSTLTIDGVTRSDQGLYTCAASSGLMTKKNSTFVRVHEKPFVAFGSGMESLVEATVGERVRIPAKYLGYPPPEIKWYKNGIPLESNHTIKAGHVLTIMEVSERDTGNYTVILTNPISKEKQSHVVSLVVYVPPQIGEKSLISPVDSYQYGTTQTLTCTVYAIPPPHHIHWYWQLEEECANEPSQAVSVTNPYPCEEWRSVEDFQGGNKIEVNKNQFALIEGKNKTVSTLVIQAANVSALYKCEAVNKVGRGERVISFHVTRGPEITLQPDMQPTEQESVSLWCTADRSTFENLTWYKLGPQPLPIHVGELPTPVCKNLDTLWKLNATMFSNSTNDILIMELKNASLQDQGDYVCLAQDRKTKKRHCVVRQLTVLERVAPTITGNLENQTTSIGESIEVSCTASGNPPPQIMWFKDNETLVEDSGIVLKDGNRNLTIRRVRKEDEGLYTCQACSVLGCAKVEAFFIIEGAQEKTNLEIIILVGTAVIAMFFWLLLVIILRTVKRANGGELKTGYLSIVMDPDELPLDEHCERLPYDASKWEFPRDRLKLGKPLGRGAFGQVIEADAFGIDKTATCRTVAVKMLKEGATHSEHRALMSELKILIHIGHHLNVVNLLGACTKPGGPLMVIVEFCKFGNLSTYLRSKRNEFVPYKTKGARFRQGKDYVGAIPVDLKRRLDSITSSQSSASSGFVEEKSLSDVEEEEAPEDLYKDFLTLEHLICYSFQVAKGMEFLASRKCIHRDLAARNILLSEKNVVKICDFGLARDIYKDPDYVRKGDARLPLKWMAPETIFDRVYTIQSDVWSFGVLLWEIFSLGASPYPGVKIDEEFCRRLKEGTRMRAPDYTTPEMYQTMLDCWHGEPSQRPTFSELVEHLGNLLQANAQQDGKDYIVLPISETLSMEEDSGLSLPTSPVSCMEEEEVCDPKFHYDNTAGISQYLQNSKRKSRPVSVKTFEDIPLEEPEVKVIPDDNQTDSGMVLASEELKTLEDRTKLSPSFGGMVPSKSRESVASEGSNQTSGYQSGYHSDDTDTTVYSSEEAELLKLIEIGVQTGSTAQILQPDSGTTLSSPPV

Work on `COc1cc(C2=C(c3c[nH]c4ccccc34)C(O)NC2=O)cc(OC)c1OC` (stereo not given) yielded an IC50 [1] of 5.9 µM, an IC50 [2] of 44 µM and an IC50 [3] of 3.4 µM.

`COc1cc(C2=C(c3c[nH]c4ccccc34)C(=O)NC2=O)cc(OC)c1OC` [MALEIMIDE] gave an inhibition (Homo sapiens [4]) of 81%, an Activity (Homo sapiens [5]) of 22.4% and an Activity (Homo sapiens [6]) of 0.48.

With `CCOCn1cc(C2=C(c3cc(OC)c(OC)c(OC)c3)C(=O)NC2)c2ccccc21` the IC50 [1] was 5.3 µM, the IC50 (Angiopoietin-1 receptor) was 24 µM and the IC50 (Focal adhesion kinase 1) was 28 µM. The IC50 [7] was 40 µM, the IC50 [3] was 3.6 µM and the IC50 [8] was 35 µM. The IC50 (Aurora kinase A) was 29 µM.

`COc1ccc(C2=C(c3cn(C)c4ccccc34)C(=O)NC2)cc1` was tested, and the IC50 [1] was 31 µM, the IC50 [9] was 3.6 µM and the IC50 (Angiopoietin-1 receptor) was 48 µM. It also gave an IC50 [2] of 14 µM, an IC50 [7] of 39 µM and an IC50 [3] of 18 µM. The IC50 [8] was 46 µM.
